The subject of one assay is Lu1. As to the kind of experiment: Cytotoxicity against human Lu1 cells after 3 days by SRB assay. The assay is classed as functional. Conditions: Lu1, 72 h, read-out: ED50 (the source's name).
The next assay concerns KB. As to the kind of experiment: Cytotoxicity against human KB cells after 3 days by SRB assay. The assay is classed as functional. The following applies: 72 h, read-out: ED50 (the source's name). For orientation: Sulforhodamine B stains cellular protein and so reports cell mass.
A short description of assay [1]: Cytotoxicity against human KBVIN cells in presence of 1 ug/ml vinblastine after 3 days by SRB assay. The assay is classed as functional. The following applies: 72 h, read-out: ED50 (the source's name).
For the next assay, the system named is ZR-75-1. As to the kind of experiment: Cytotoxicity against human ZR-75-1 cells after 3 days by SRB assay. The class given is functional. The following applies: ZR-75-1, 72 h, read-out: ED50 (the source's name).
The next assay concerns LNCaP. As to the kind of experiment: Cytotoxicity against human LNCAP cells after 3 days by SRB assay. The following applies: 72 h, read-out: ED50 (the source's name). The class given is functional.
The subject of the next assay is ASK. As to the kind of experiment: Cytotoxicity against human ASK cells after 3 days by SRB assay. The class given is functional, cell-based. Put shortly:
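ASK cell line: human astrocytoma.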

A short description of assay [2]: Cytotoxicity against human KBVIN cells after 3 days by SRB assay. The class given is functional. The following applies: 72 h, read-out: ED50 (the source's name).
The test system of a further assay is Plasmodium falciparum. As to the kind of experiment: Antimalarial activity against Plasmodium falciparum by [3H]hypoxanthine uptake. The class given is functional, organism-based.
The target in assay [3] is Human immunodeficiency virus type 1 reverse transcriptase (Human immunodeficiency virus 1) (UniProt Q72547). As to the kind of experiment: Inhibition of HIV1 reverse transcriptase.

Drawing on ChEMBL document CHEMBL1148073, “Cytotoxic diterpenoids from Isodon megathyrsus” (1994), this text covers EC50, ED50 and Activity for six compounds.

The structures appear in SMILES notation. Converted amounts (≈) assume the structure as drawn. The source made the active and inactive calls. No cut-off for these calls is given here.

Turning to `COc1cc2c(c(OC)c1OC)-c1ccc(OC)c(=O)cc1[C@@H](NC(C)=O)CC2` [COLCHICINE], the EC50 with Lu1 stood at 0.2 µg/mL (≈ 0.501 µM); with KB, 0.2 µg/mL (≈ 0.501 µM); in assay [1], 0.6 µg/mL; with ZR-75-1, 0.1 µg/mL (≈ 0.25 µM); with LNCaP, 0.06 µg/mL (≈ 0.15 µM); in assay [2] it was 3.5 µg/mL (≈ 8.76 µM). The ED50 entry with ASK is “Active”.
As for `Cc1c2ccncc2c(C)c2c1[nH]c1ccccc12` [ELLIPTECINE], the EC50 came to 0.2 µg/mL (≈ 0.812 µM) in the assay on Lu1; 0.04 µg/mL (≈ 0.162 µM) in the assay on KB; 0.2 µg/mL in assay [1]; 0.9 µg/mL (≈ 3.65 µM) in the assay on ZR-75-1; 0.8 µg/mL (≈ 3.25 µM) in the assay with LNCaP; 0.3 µg/mL (≈ 1.22 µM) in assay [2]. The ED50 result with ASK is “inactive”.
Consider `C=C1C(=O)[C@]23[C@H](O)[C@H]1CC[C@H]2[C@@]12CO[C@@]3(O)C[C@@H]1C(C)(C)CC[C@@H]2O` [MEGATHYRIN A], for which the EC50 was found to be 3.4 µg/mL (≈ 9.76 µM) in the assay with Lu1; 1.1 µg/mL (≈ 3.16 µM) in the assay on KB; 8.9 µg/mL in [1]; 1.8 µg/mL (≈ 5.17 µM) with ZR-75-1; 1.8 µg/mL (≈ 5.17 µM) in the assay on LNCaP; 19.1 µg/mL (≈ 54.8 µM) in [2]. Moreover, the outcome (with Plasmodium falciparum; in assay [3]) was inactive. Also, the ED50 entry in the assay with ASK is “inactive”.
As to `C=C1C(=O)[C@]23[C@H](O)[C@H]1CC[C@H]2[C@@]12CO[C@@]3(O)C[C@@H]1C(C)(C)CC[C@@H]2OC(C)=O` [RABDOCOETSIN B], the EC50 was 0.5 µg/mL (≈ 1.28 µM) in the assay with Lu1; 0.3 µg/mL (≈ 0.768 µM) in the assay with KB; 7.2 µg/mL in [1]; 0.8 µg/mL (≈ 2.05 µM) in the assay on ZR-75-1; 0.6 µg/mL (≈ 1.54 µM) in the assay on LNCaP; over 20 µg/mL in assay [2]. The outcome (in the assay with Plasmodium falciparum; in assay [3]) was inactive. Further, in the assay on ASK, the ED50 entry was “inactive”.
Consider `C=C1C(=O)[C@]23C[C@H]1C[C@H](O)[C@H]2[C@@]12CO[C@@]3(O)C[C@@H]1C(C)(C)CC[C@@H]2O` [RABDOCOETSIN C], for which the EC50 in the assay with Lu1 was 0.4 µg/mL (≈ 1.15 µM); in the assay with KB, 0.6 µg/mL (≈ 1.72 µM); in assay [1] it was over 20 µg/mL; in the assay with ZR-75-1, 1 µg/mL (≈ 2.87 µM); in the assay with LNCaP it was 0.7 µg/mL (≈ 2.01 µM); in assay [2], over 20 µg/mL. The result (in the assay with Plasmodium falciparum; in assay [3]) was inactive. Also, the ED50 result in the assay on ASK is “inactive”.
As to `C=C1C(=O)[C@]23C[C@H]1C[C@H](OC(C)=O)[C@H]2[C@@]12CO[C@@]3(O)C[C@@H]1C(C)(C)CC[C@@H]2O` [RABDOCOETSIN D], the EC50 is 0.9 µg/mL (≈ 2.3 µM) in the assay on Lu1; 0.5 µg/mL (≈ 1.28 µM) in the assay on KB; 12.1 µg/mL in assay [1]; 0.8 µg/mL (≈ 2.05 µM) with ZR-75-1; 0.8 µg/mL (≈ 2.05 µM) with LNCaP; 9.5 µg/mL (≈ 24.3 µM) in assay [2]. Moreover, the outcome (with Plasmodium falciparum; in assay [3]) was inactive. The ED50 result with ASK is “inactive”.
